Assays:
Zea mays = test: Phytotoxicity against Zea mays (maize) at 750 g/ha; assay type: organism-based; conditions: in vivo
Brassica napus [1] = test: Pre-emergence herbicidal activity against Brassica napus (oilseed rape) at 1.5 kg/ha applied through spraying immediately after seed plantings; assay type: functional
Method in brief: (§1)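 Seeds sown in 6 cm diameter plastic boxes containing artificial mixed soil. Amaranthus retroflexus seed was reproduced outdoors and stored at room temperature. Alfalfa and rape seed came from a crop institute.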

Amaranthus retroflexus [2] = test: Pre-emergence herbicidal activity against Amaranthus retroflexus at 1.5 kg/ha applied through spraying immediately after seed plantings; assay type: functional; method in brief: as §1
Medicago sativa [3] = test: Pre-emergence herbicidal activity against Medicago sativa (alfalfa) at 1.5 kg/ha applied through spraying immediately after seed plantings; assay type: functional; method in brief: as §1
Brassica napus [4] = test: Post-emergence herbicidal activity against Brassica napus (oilseed rape) at 1.5 kg/ha applied through spraying after first true leaf expanded; assay type: functional; method in brief: as §1
Amaranthus retroflexus [5] = test: Post-emergence herbicidal activity against Amaranthus retroflexus at 1.5 kg/ha applied through spraying after first true leaf expanded; assay type: functional; method in brief: as §1
Medicago sativa [6] = test: Post-emergence herbicidal activity against Medicago sativa (alfalfa) at 1.5 kg/ha applied through spraying after first true leaf expanded; assay type: functional; method in brief: as §1
Brassica napus [7] = test: Post-emergence herbicidal activity against Brassica napus (oilseed rape) at 75 g/ha applied through spraying after first true leaf expanded; assay type: functional; method in brief: as §1
Brassica napus [8] = test: Post-emergence herbicidal activity against Brassica napus (oilseed rape) at 300 g/ha applied through spraying after first true leaf expanded; assay type: functional; method in brief: as §1
Brassica napus [9] = test: Post-emergence herbicidal activity against Brassica napus (oilseed rape) at 1500 g/ha applied through spraying after first true leaf expanded; assay type: functional; method in brief: as §1
Amaranthus retroflexus [10] = test: Post-emergence herbicidal activity against Amaranthus retroflexus at 75 g/ha applied through spraying after first true leaf expanded; assay type: functional; method in brief: as §1
Amaranthus retroflexus [11] = test: Post-emergence herbicidal activity against Amaranthus retroflexus at 300 g/ha applied through spraying after first true leaf expanded; assay type: functional; method in brief: as §1
Amaranthus retroflexus [12] = test: Post-emergence herbicidal activity against Amaranthus retroflexus at 1500 g/ha applied through spraying after first true leaf expanded; assay type: functional; method in brief: as §1
Medicago sativa [13] = test: Post-emergence herbicidal activity against Medicago sativa (alfalfa) at 75 g/ha applied through spraying after first true leaf expanded; assay type: functional; method in brief: as §1
Medicago sativa [14] = test: Post-emergence herbicidal activity against Medicago sativa (alfalfa) at 300 g/ha applied through spraying after first true leaf expanded; assay type: functional; method in brief: as §1
Medicago sativa [15] = test: Post-emergence herbicidal activity against Medicago sativa (alfalfa) at 1500 g/ha applied through spraying after first true leaf expanded; assay type: functional; method in brief: as §1
Medicago sativa [16] = test: Herbicidal activity against Medicago sativa (alfalfa); assay type: functional
Medicago sativa [17] = test: Herbicidal activity against Medicago sativa (alfalfa) at 37.50 g/ha; assay type: functional
Medicago sativa [18] = test: Herbicidal activity against Medicago sativa (alfalfa) at 18.75 g/ha; assay type: functional
Medicago sativa [19] = test: Herbicidal activity against Medicago sativa (alfalfa) at 75 g/ha; assay type: functional
Medicago sativa [20] = test: Herbicidal activity against Medicago sativa (alfalfa) at 150 g/ha; assay type: functional

Structure (SMILES) | Activity (Zea mays) | Activity (Brassica napus [1]) [%] | Activity (Amaranthus retroflexus [2]) [%] | Activity (Medicago sativa [3]) [%] | Activity (Brassica napus [4]) [%] | Activity (Amaranthus retroflexus [5]) [%] | Activity (Medicago sativa [6]) [%] | other results
COCCOC(=O)/C(C#N)=C(/NCc1ccc(OC)nc1)SC | Non-toxic | 48.8 | 50 | 10 | 90.1 | 90 | 72.3 | 
CCOCCOC(=O)/C(C#N)=C(/NCc1ccc(Cl)nc1)SC | Non-toxic |  |  |  | 80.6 | 100 | 75 | Activity (Brassica napus [7]): 36.8%; Activity (Brassica napus [8]): 100%; Activity (Brassica napus [9]): 100%; Activity (Amaranthus retroflexus [10]): 52.3%; Activity (Amaranthus retroflexus [11]): 96.2%; Activity (Amaranthus retroflexus [12]): 100%; Activity (Medicago sativa [13]): 36.3%; Activity (Medicago sativa [14]): 57.5%; Activity (Medicago sativa [15]): 76.2%; ED50 (Medicago sativa [16]): 4.35 g/ha; ED90 (Medicago sativa [16]): 39.3 g/ha; Activity (Medicago sativa [17]): 88.9%; Activity (Medicago sativa [18]): 80.6%; Activity (Medicago sativa [19]): 95.3%; Activity (Medicago sativa [20]): 98.1%
CCCCOc1ccc(CN/C(=C(/C#N)C(=O)OCCOCC)C(C)C)cn1 | Non-toxic | 6.3 | 10.1 | 0 | 100 | 100 | 41 | 
CCOCCOC(=O)/C(C#N)=C(/NCc1ccc(OCC)nc1)SC | Non-toxic | 22 | 37.5 | 0 | 100 | 100 | 91.5 | 
CCOc1ccc(CN/C(SC)=C(\C#N)C(=O)OCCOC)cn1 | Non-toxic | 5.1 | 31.3 | 0 | 84.5 | 70 | 55.3 | 
CS/C(NCc1ccc(Cl)nc1)=C(/C#N)C(=O)OCC1CCCO1 (centres undefined) | Non-toxic | 54.2 | 14.3 | 16.7 | 100 | 98.8 | 64 | Activity (Brassica napus [7]): 94.7%; Activity (Brassica napus [8]): 97.3%; Activity (Brassica napus [9]): 100%; Activity (Amaranthus retroflexus [10]): 79.1%; Activity (Amaranthus retroflexus [11]): 88.4%; Activity (Amaranthus retroflexus [12]): 98.8%; Activity (Medicago sativa [13]): 41.9%; Activity (Medicago sativa [14]): 52.3%; Activity (Medicago sativa [15]): 64%
CCOCCOC(=O)/C(C#N)=C(/CC)NCc1ccc(Cl)nc1 | Non-toxic | 75 | 71.4 | 71.4 | 100 | 100 | 83.7 | Activity (Brassica napus [7]): 94.1%; Activity (Brassica napus [8]): 98.4%; Activity (Brassica napus [9]): 100%; Activity (Amaranthus retroflexus [10]): 88.4%; Activity (Amaranthus retroflexus [11]): 100%; Activity (Amaranthus retroflexus [12]): 100%; Activity (Medicago sativa [13]): 45.3%; Activity (Medicago sativa [14]): 62.8%; Activity (Medicago sativa [15]): 83.7%
CCOCCOC(=O)/C(C#N)=C(\NCc1ccc(Cl)nc1)C(C)C | Non-toxic | 95.5 | 97.8 | 23 | 100 | 93.9 | 65.9 | Activity (Brassica napus [7]): 89.4%; Activity (Brassica napus [8]): 100%; Activity (Brassica napus [9]): 100%; Activity (Amaranthus retroflexus [10]): 72.1%; Activity (Amaranthus retroflexus [11]): 93%; Activity (Amaranthus retroflexus [12]): 100%; Activity (Medicago sativa [13]): 14%; Activity (Medicago sativa [14]): 45.3%; Activity (Medicago sativa [15]): 75.6%
CCCOc1ccc(CN/C(C)=C(/C#N)C(=O)OCCOCC)cn1 | Non-toxic | 0 | 23.4 | 17.8 | 17 | 31 | 34.2 | 
CCOCCOC(=O)/C(C#N)=C(/C)NCc1ccc(Cl)nc1 | Non-toxic | 100 | 93 | 66.4 | 100 | 100 | 100 | Activity (Brassica napus [7]): 14.6%; Activity (Brassica napus [9]): 100%; Activity (Amaranthus retroflexus [10]): 18.3%; Activity (Amaranthus retroflexus [12]): 100%; Activity (Medicago sativa [13]): 0%; Activity (Medicago sativa [15]): 100%
CCCOc1ccc(CN/C(=C(/C#N)C(=O)OCCOCC)C(C)C)cn1 | Non-toxic | 30.7 | 30.4 | 14.8 | 100 | 100 | 75.9 | 
CCOCCOC(=O)/C(C#N)=C(/C)NCc1ccc(OC)nc1 | Non-toxic | 92.5 | 100 | 57.1 | 69 | 100 | 64 | 
C=CCOC(=O)/C(C#N)=C(/NCc1ccc(Cl)nc1)SCC | Non-toxic | 0 | 0 | 0 | 100 | 100 | 98.8 | 
COC(=O)COC(=O)/C(C#N)=C(/NCc1ccc(Cl)nc1)SC | Non-toxic | 0 | 0 | 0 | 0 | 0 | 4.8 | 
CCOCCOC(=O)/C(C#N)=C(\NCc1ccc(OC)nc1)C(C)C | Non-toxic | 100 | 71 | 32.9 | 100 | 100 | 53 | 
CCOCCOC(=O)/C(C#N)=C(/NCc1ccc(Cl)cc1)SC |  |  |  |  |  |  |  | ED50 (Medicago sativa [16]): 8.85 g/ha; ED90 (Medicago sativa [16]): 193.95 g/ha; Activity (Medicago sativa [17]): 76.9%; Activity (Medicago sativa [18]): 59.3%; Activity (Medicago sativa [19]): 80.6%; Activity (Medicago sativa [20]): 87%
CCOCCOC(=O)/C(C#N)=C(/NCc1ccc(OC)nc1)SC | Non-toxic | 68.3 | 56.3 | 36.4 | 100 | 100 | 80.9 | 
COCCOC(=O)/C(C#N)=C(/NCc1cccnc1)SC | Non-toxic | 9.1 | 0 | 0 | 6.4 | 0 | 15.9 | 
CCOCCOC(=O)/C(C#N)=C(/NCc1ccc(Cl)cc1)C(C)C |  | 0 | 52.2 | 0 | 96.5 | 93.9 | 28.1 | 
CS/C(NCc1ccc(Cl)nc1)=C(/C#N)C(=O)N1CCOCC1 | Non-toxic | 0 | 0 | 0 | 99.4 | 100 | 75 | Activity (Brassica napus [7]): 0%; Activity (Brassica napus [8]): 0%; Activity (Brassica napus [9]): 99.4%; Activity (Amaranthus retroflexus [10]): 0%; Activity (Amaranthus retroflexus [11]): 25%; Activity (Amaranthus retroflexus [12]): 100%; Activity (Medicago sativa [13]): 0%; Activity (Medicago sativa [14]): 9.7%; Activity (Medicago sativa [15]): 75%
C=CCOC(=O)/C(C#N)=C(/NCc1ccc(Cl)nc1)SC | Non-toxic | 0 | 0 | 0 | 91.7 | 100 | 100 | Activity (Brassica napus [7]): 33.3%; Activity (Brassica napus [8]): 82.7%; Activity (Brassica napus [9]): 91.7%; Activity (Amaranthus retroflexus [10]): 22.2%; Activity (Amaranthus retroflexus [11]): 61.6%; Activity (Amaranthus retroflexus [12]): 100%; Activity (Medicago sativa [13]): 15.9%; Activity (Medicago sativa [14]): 56.1%; Activity (Medicago sativa [15]): 100%
CCCOc1ccc(CN/C(SC)=C(\C#N)C(=O)OCCOCC)cn1 | Non-toxic | 16.3 | 0 | 0 | 96.8 | 93.8 | 0 | 
CCOCCOC(=O)/C(C#N)=C(\NCc1ccc(OCC)nc1)C(C)C | Non-toxic | 54.8 | 50.7 | 10.1 | 100 | 100 | 45.8 | 
CCOCCOC(=O)/C(C#N)=C\NCc1ccc(Cl)nc1 | Non-toxic | 21.8 | 12.2 | 14.8 | 7.3 | 18.3 | 15.8 | 

Source: ChEMBL document CHEMBL3046628, “Synthesis and herbicidal activity of 2-cyano-3-substituted-pyridinemethylaminoacrylates” (J Agric Food Chem, 2003)
